Experimental data pooled from the literature.
Lines come from different studies, so protocols differ.
Method: competition with immobilised ligand
RPS6KA5 N-terminal kinase domain: Ribosomal protein S6 kinase alpha-5, N-terminal kinase domain (RPS6KA5, Homo sapiens, UniProt O75582)
RPS6KA5 C-terminal kinase domain: Ribosomal protein S6 kinase alpha-5, C-terminal kinase domain (RPS6KA5, Homo sapiens, UniProt O75582)

CCN1CCN(Cc2ccc(C(=O)Nc3ccc(C)c(Oc4ccc5c(c4)CC(=O)N5)c3)cc2C(F)(F)F)CC1  remaining binding (RPS6KA5 N-terminal kinase domain; binding; 1 µM): 100%
NS(=O)(=O)c1cc(NC(=O)C2(c3ccccc3Cl)CC2)ccc1Oc1cccc(Cl)c1  remaining binding (RPS6KA5 N-terminal kinase domain; cell-free assay; 1 µM): 100%
COc1cnc(Nc2cccc(S(N)(=O)=O)c2)nc1N1CCN(c2ccccc2)C(=O)C1  remaining binding (RPS6KA5 N-terminal kinase domain; binding; 1 µM): 99%
O=C(c1ccc(Nc2ncc(Cl)c(-c3cc4ccccc4s3)n2)cc1)N1CCC(N2CCCC2)CC1  remaining binding (RPS6KA5 C-terminal kinase domain; binding; 1 µM): 54%
F[C@@H]1CCN(c2nccc(-c3cnn4ncccc34)n2)C1  remaining binding (RPS6KA5 C-terminal kinase domain; binding; 1 µM): 73%
O=c1nc(-c2ccccn2)sc2ccccc12  remaining binding (RPS6KA5 C-terminal kinase domain; binding; 1 µM): 88%
O=C(c1ccc(Nc2nccc(-c3cc4ccccc4s3)n2)cc1)N1CCC(N2CCCC2)CC1  remaining binding (RPS6KA5 C-terminal kinase domain; binding; 1 µM): 86%
c1cncc(-c2cccc(Nc3nccc(NC4CCCCC4)n3)c2)c1  remaining binding (RPS6KA5 N-terminal kinase domain; binding; 10 µM): 100%
O=C(c1ccc(Nc2ncc(Cl)c(-c3ccc(Cl)s3)n2)cc1)N1CCC(N2CCCC2)CC1  remaining binding (RPS6KA5 C-terminal kinase domain; binding; 1 µM): 48%
CN(C)c1nccc(-c2cnc3ncccn23)n1  remaining binding (RPS6KA5 C-terminal kinase domain; binding; 1 µM): 100%
O=C(NCCCN1CCOCC1)c1ccc(Nc2ncc(Cl)c(-c3ccc(Cl)s3)n2)cc1  remaining binding (RPS6KA5 N-terminal kinase domain; binding; 1 µM): 100%
Cc1cnn2ncc(-c3ccnc(N(C)C)n3)c2c1  remaining binding (RPS6KA5 N-terminal kinase domain; binding; 1 µM): 100%
O=C(O)c1cc(-c2ccc(C3CCNCC3)cc2)c2ccc(-c3ccc(C(F)(F)F)cc3)cc2c1  remaining binding (RPS6KA5 C-terminal kinase domain; cell-free assay; 1 µM): 100%
C[C@@H](c1ccc(-n2cnc3c(N)ncnc32)cc1)N1CCc2nn(C)c(Cc3ccccc3)c2C1=O  remaining binding (RPS6KA5 C-terminal kinase domain; binding; 0.1 µM): 92%
O=C(Nc1c[nH]nc1C(=O)NC1CCNCC1)c1cc(F)cc(F)c1  remaining binding (RPS6KA5 C-terminal kinase domain; binding; 1 µM): 100%
CC(=O)N1CCC(c2ccc(C(=O)NC3=NCCN3)cc2C(F)(F)F)CC1  remaining binding (RPS6KA5 N-terminal kinase domain; cell-free assay; 1 µM): 100%
CNC(=O)[C@@H]1CC[C@@H](n2c(-c3ccc4cnccc4c3)nc3ccc(C(=O)NCc4cccc(C(N)=O)c4)cc32)C1  remaining binding (RPS6KA5 C-terminal kinase domain; binding; 1 µM): 100%
O=C(NCCCN1CCOCC1)c1ccc(Nc2nccc(-c3cc4ccccc4s3)n2)cc1  remaining binding (RPS6KA5 C-terminal kinase domain; binding; 1 µM): 100%
COc1ncc2cc3ccccc3nc2c1C#N  remaining binding (RPS6KA5 C-terminal kinase domain; cell-free assay; 5 µM): 88%
Cc1cnc(Nc2ccc(C(=O)N3CCC(N4CCCC4)CC3)cc2)nc1-c1cc2ccccc2s1  remaining binding (RPS6KA5 N-terminal kinase domain; binding; 1 µM): 100%
C=CC(=O)N1CCC(C(=O)NCC(=O)N2CCN(c3nc(-c4cnc(N)nc4C(F)F)nc(N4CCOCC4)n3)CC2)CC1  remaining binding (RPS6KA5 N-terminal kinase domain; binding; 1 µM): 100%
C[C@@H]1CCN(c2nccc(-c3cnn4ncccc34)n2)C1  remaining binding (RPS6KA5 N-terminal kinase domain; binding; 1 µM): 70%
Cc1noc([C@H]2C[C@@H](c3ccc(C(F)(F)F)cc3)CN(C(=O)N3CCS(=O)(=O)C3)C2)n1  remaining binding (RPS6KA5 C-terminal kinase domain; cell-free assay; 1 µM): 100%
O=C(NCC1CCOCC1)c1n[nH]cc1NC(=O)c1c(F)cccc1F  remaining binding (RPS6KA5 N-terminal kinase domain; binding; 1 µM): 79%
Cn1nc(C(=O)NCc2ccc(C(=O)O)cc2)cc1-c1ccc2[nH]ccc2c1  remaining binding (RPS6KA5 N-terminal kinase domain; cell-free assay; 0.1 µM): 76%
Nc1ncc2c(n1)-c1c([nH]c3ccc(C#CC4CC4)cc13)CCCC2  remaining binding (RPS6KA5 C-terminal kinase domain; binding; 1 µM): 100%
N[C@H]1CCN(c2nccc(-c3cnn4ncccc34)n2)C1  remaining binding (RPS6KA5 N-terminal kinase domain; binding; 1 µM): 100%
C[C@H](c1ccnc(Nc2nc3ccc(-c4cc(N(C)C)ncn4)cc3[nH]2)c1)N1CCN(C(=O)CC(F)(F)F)CC1  remaining binding (RPS6KA5 C-terminal kinase domain; cell-free assay; 0.1 µM): 61%
COc1ccnn2ncc(-c3ccnc(N(C)C)n3)c12  remaining binding (RPS6KA5 C-terminal kinase domain; binding; 1 µM): 100%
Cc1c[nH]c2nccc(Oc3c(F)cc(Nc4cc(Cl)nc(N)n4)cc3F)c12  remaining binding (RPS6KA5 N-terminal kinase domain; cell-free assay; 0.1 µM): 100%
CN(CCCC(F)(F)F)c1nccc(-c2cnn3ncccc23)n1  remaining binding (RPS6KA5 C-terminal kinase domain; binding; 1 µM): 100%
COc1cnc(Nc2cccc(S(N)(=O)=O)c2)nc1N1CCN(c2ccccc2)CC1  remaining binding (RPS6KA5 N-terminal kinase domain; binding; 1 µM): 92%
